Test results published in ChEMBL document CHEMBL4028848, “Discovery of N-{4-[5-(4-Fluorophenyl)-3-methyl-2-methylsulfanyl-3H-imidazol-4-yl]-pyridin-2-yl}-acetamide (CBS-3595), a Dual p38α MAPK/PDE-4 Inhibitor with Activity against TNFα-Related Diseases” (J Med Chem, 2017).
Calls of active or inactive are those of the source. The rule behind the calls is not given here.

Columns and labels:
Liver [1] = test: Drug level in human liver microsomes treated with CBS-3595 at 10 to 100 uM; assay type: ADME, microsome
Procedure, shortened: (§1)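 Test compound incubated at 10, 30 and 100 μM with liver microsomes from rat, Cynomolgus monkey or human, and metabolites monitored.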

[2] = Drug level in cynomolgus monkey liver microsomes treated with CBS-3595 at 10 to 100 uM; assay type: ADME, Macaca fascicularis, microsome; procedure, shortened: as §1
Canis familiaris = test: Tmax in Beagle dog assessed as 4-(4-(4-fluorophenyl)-1-methyl-2-(methylsulfinyl)-1H-imidazol-5-yl)pyridin-2-amine level at 40 mg/kg, po by LC-MS/MS analysis; assay type: ADME, organism-based, Canis lupus familiaris; details: in vivo
Liver [3] = test: Drug level in rat liver microsomes treated with CBS-3595 at 10 to 100 uM; assay type: ADME, microsome; procedure, shortened: as §1
[4] = molecular target: Tyrosine-protein kinase Lyn (Homo sapiens) (UniProt P07948); test: Inhibition of Lyn (unknown origin) at 10 uM relative to control
Liver [5] = test: Drug metabolism in human liver microsomes assessed as 4-(4-(4-fluorophenyl)-1-methyl-2-(methylsulfinyl)-1H-imidazol-5-yl)pyridin-2-amine formation at 10 to 100 uM; assay type: ADME, microsome; procedure, shortened: as §1
Homo sapiens [6] = test: Toxicity in human assessed as effect on blood pressure at 50 mg, po administered as single dose; assay type: organism-based; details: in vivo
[7] = AUC (0 to t) in female Sprague-Dawley rat at 30 mg/kg, po by LC-MS/MS analysis; assay type: ADME, organism-based; details: in vivo
Procedure, shortened: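 Rats of each sex received a single oral dose of 30 mg/kg. Plasma concentration–time profiles of parent were determined separately for females and males.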

[8] = Half life in female Sprague-Dawley rat at 30 mg/kg, po by LC-MS/MS analysis; assay type: ADME, organism-based; details: in vivo
Cynomolgus monkey [9] = test: Toxicity in cynomolgus monkey assessed as whitish vomiting at 6 to 20 mg/kg, po; assay type: organism-based, Macaca fascicularis; details: in vivo
Liver [10] = test: Drug metabolism in human liver microsomes assessed as N-(4-(4-(4-fluorophenyl)-1-methyl-2-(methylsulfinyl)-1H-imidazol-5-yl)pyridin-2-yl)acetamide formation at 10 to 100 uM; assay type: ADME, microsome; procedure, shortened: as §1
Rattus norvegicus [11] = test: In vivo inhibition of P38 MAPKalpha in Lewis rat assessed as decrease in LPS-stimulated TNFalpha level in serum at 10 mg/kg, po pretreated for 3 hrs followed by LPS addition measured after 1.5 hrs post dose; assay type: functional, organism-based
Procedure, shortened: (§2)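 Lewis rats, n = 8/group: females dosed orally at 10 mg/kg at −1, −3 or −5 h relative to LPS challenge, plus one male group dosed at −1 h. Male and female vehicle controls were given at −1 h. Serum TNFα was measured after LPS and compared with vehicle.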

Homo sapiens [12] = species: Homo sapiens; test: Inhibition of PDE4 in human U937 cells assessed as [3H]cAMP hydrolysis at 1 uM relative to control; assay type: cell-based
Rattus norvegicus [13] = test: Toxicity in Sprague-Dawley rat assessed as premature death at 15 to 150 mg/kg, po administered via gavage for 28 days followed by 2 weeks off without dosing; assay type: organism-based; details: in vivo
Procedure, shortened: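 Sprague–Dawley rats, 10–16 per group, 144 in total. Daily dosing for 28 days with vehicle or 15, 50 or 150 mg/kg; the top dose came from a range-finding study. Six males and six females from the control and high-dose groups were followed through a further 2-week treatment-free period. Clinical signs and histopathology recorded.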

Rattus norvegicus [14] = test: Toxicity in rat assessed as effect on central nervous system at 30 to 300 mg/kg, po administered as single dose; assay type: organism-based; details: in vivo
Rattus norvegicus [15] = test: In vivo inhibition of P38 MAPKalpha in Lewis rat assessed as decrease in LPS-stimulated TNFalpha level in serum at 10 mg/kg, po pretreated for 1 hrs followed by LPS addition measured after 1.5 hrs post dose; assay type: functional, organism-based; procedure, shortened: as §2
Rattus norvegicus [16] = test: Antiarthritic activity in Lewis rat assessed as decrease in collagen-induced arthritic score at 50 mg/kg, po qd administered for 10 days; assay type: functional, organism-based
Procedure, shortened: (§3)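 Collagen-induced arthritis in male Lewis rats (5–6 per group). Groups received vehicle, dexamethasone 1 mg/kg, test item 50 mg/kg once daily, or 25 mg/kg twice daily for 10 days. Body weight, arthritic score and paw volume were monitored, and serum COMP was measured at the end.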

[17] = molecular target: Adenosine receptor A1 (Homo sapiens) (UniProt P30542); test: Antagonist activity at adenosine A1 receptor (unknown origin) at 10 uM relative to control
Salmonella typhimurium = test: Genotoxicity in Salmonella typhimurium in presence of S9 fraction by Ames test; assay type: toxicity; details: salmonella enterica subsp. enterica serovar typhimurium
Procedure, shortened: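 Bacterial reverse mutation (Ames) test in S. typhimurium and E. coli strains, run with and without S9 mix.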

Homo sapiens [18] = test: Toxicity in human assessed as change in body weight at 50 mg, po administered as single dose; assay type: organism-based; details: in vivo
Liver [19] = test: Drug metabolism in human liver microsomes assessed as 4-(4-(4-fluorophenyl)-1-methyl-2-(methylsulfonyl)-1H-imidazol-5-yl)pyridin-2-amine formation at 10 to 100 uM; assay type: ADME, microsome; procedure, shortened: as §1
Bone marrow cell = test: Clastogenicity in mouse bone marrow cells by microneucleus test; assay type: toxicity, cell-based
Procedure, shortened: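 In vivo micronucleus test in mouse bone marrow.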

[20] = Cmax in cynomolgus monkey at 20 mg/kg, po measured on day 1 and 27 post dose by LC-MS/MS analysis; assay type: ADME, organism-based, Macaca fascicularis; set-up: dose 20 mg/kg, route oral; details: in vivo
Procedure, shortened: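 Within a 4-week oral toxicity study, Cynomolgus monkeys received 6, 12 or 20 mg/kg daily. Blood was sampled from 0.5 to 24 h post dose on days 1 and 27. Tmax, Cmax, T1/2 and AUC0–24 came from individual profiles of parent and metabolite.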

Cynomolgus monkey [21] = test: Toxicity in cynomolgus monkey assessed as decrease in PQ at 6 to 20 mg/kg, po; assay type: organism-based, Macaca fascicularis; details: in vivo
Rattus norvegicus [22] = test: Toxicity in Sprague-Dawley rat assessed as increase in ptyalism at 150 mg/kg, po administered via gavage for daily 28 days followed by 2 weeks off without dosing; assay type: organism-based; details: in vivo
Rattus norvegicus [23] = test: Toxicity in Sprague-Dawley rat assessed as piloerection at 2000 mg/kg, po administered via gavage measured on day 1 and 2; assay type: organism-based; details: in vivo
Rattus norvegicus [24] = test: Toxicity in rat assessed as soft feces at 30 to 300 mg/kg, po administered as single dose; assay type: organism-based; details: in vivo
Mus musculus = test: Antiarthritic activity in human TNF transgenic mouse model assessed as reduction in paw swelling at 20 to 50 mg/kg/day, po for 10 weeks; assay type: functional, organism-based
Procedure, shortened: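 Heterozygous human TNF transgenic mice (8 per group) were dosed orally for ten weeks with 20 or 50 mg/kg/day as a methylcellulose suspension, alongside vehicle and infliximab i.p. controls. Joint swelling and grip strength were scored weekly, and hind paws were examined histologically at the end.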

Homo sapiens [25] = test: Cmax in human assessed as 4-(4-(4-fluorophenyl)-1-methyl-2-(methylsulfinyl)-1H-imidazol-5-yl)pyridin-2-amine formation at 20 mg, po administered as single dose; assay type: ADME, organism-based; set-up: dose 20 mg, route oral; details: in vivo
Procedure, shortened: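 Oral single-dose PK; plasma concentrations of parent and metabolite measured. Dogs: blood sampled 0.25 to 24 h after dosing. Humans: healthy subjects, placebo-controlled single-blind randomized consecutive dosing, plasma sampled predose and 0.25–36 h post dose. 10 mg also given fasting and fed in crossover. Parameters derived from individual concentration–time profiles.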

Rattus norvegicus [26] = test: Antiarthritic activity in Lewis rat assessed as decrease in collagen-induced arthritic score at 25 mg/kg, po bid administered for 10 days; assay type: functional, organism-based; procedure, shortened: as §3
Cynomolgus monkey [27] = test: Toxicity in cynomolgus monkey assessed as decrease in QT at 6 to 20 mg/kg, po; assay type: organism-based, Macaca fascicularis; details: in vivo
[28] = Half life in male Sprague-Dawley rat at 30 mg/kg, po by LC-MS/MS analysis; assay type: ADME, organism-based; details: in vivo

Chain of Adenosine receptor A1 (Homo sapiens) (P30542 whole entry): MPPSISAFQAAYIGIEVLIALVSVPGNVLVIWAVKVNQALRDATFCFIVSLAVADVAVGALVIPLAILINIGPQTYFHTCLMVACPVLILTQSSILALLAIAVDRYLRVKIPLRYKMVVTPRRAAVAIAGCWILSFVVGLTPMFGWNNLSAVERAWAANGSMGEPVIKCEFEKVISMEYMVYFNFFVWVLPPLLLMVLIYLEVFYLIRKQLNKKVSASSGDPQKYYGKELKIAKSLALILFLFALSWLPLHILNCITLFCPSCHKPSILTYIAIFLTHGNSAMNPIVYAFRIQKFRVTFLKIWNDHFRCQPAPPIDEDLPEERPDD
Chain of Tyrosine-protein kinase Lyn (Homo sapiens) (P07948 2-512 limits assumed): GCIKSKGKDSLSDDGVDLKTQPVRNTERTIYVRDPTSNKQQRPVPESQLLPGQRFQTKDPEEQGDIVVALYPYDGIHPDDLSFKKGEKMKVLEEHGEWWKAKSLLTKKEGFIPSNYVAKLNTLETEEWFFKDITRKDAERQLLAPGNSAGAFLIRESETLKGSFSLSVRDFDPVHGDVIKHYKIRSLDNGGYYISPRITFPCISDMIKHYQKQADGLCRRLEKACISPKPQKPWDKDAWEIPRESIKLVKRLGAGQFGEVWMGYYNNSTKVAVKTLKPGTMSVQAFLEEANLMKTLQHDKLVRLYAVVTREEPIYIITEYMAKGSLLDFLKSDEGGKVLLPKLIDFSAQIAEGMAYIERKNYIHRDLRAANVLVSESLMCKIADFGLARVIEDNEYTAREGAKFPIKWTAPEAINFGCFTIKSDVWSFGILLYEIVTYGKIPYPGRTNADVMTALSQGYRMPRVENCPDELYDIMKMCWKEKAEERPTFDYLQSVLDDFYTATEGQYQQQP

Question: Which results are given for `Cn1c([S+](C)[O-])nc(-c2ccc(F)cc2)c1-c1ccnc(N)c1` (configuration not stated)?
Answer: Drug metabolism (Liver [1]): Metabolite_Detected; Drug metabolism [2]: Metabolite_Detected; Tmax (Canis familiaris): 4 h; Drug metabolism (Liver [3]): Metabolite_Detected

Question: Which results are given for `CC(=O)Nc1cc(-c2c(-c3ccc(F)cc3)nc([S+](C)[O-])n2C)ccn1` (configuration not stated)?
Answer: inhibition [4]: 31%; Drug metabolism (Liver [5]): Metabolite_Detected; Activity (Homo sapiens [6]): Non-Toxic; AUC(0-t) [7]: 40.9 µM·h; half-life [8]: 2.2 h; Activity (Cynomolgus monkey [9]): Toxic; Drug metabolism (Liver [10]): Metabolite_Detected; inhibition (Rattus norvegicus [11]): Active; inhibition (Homo sapiens [12]): 73%; Activity (Rattus norvegicus [13]): Non-Toxic; Activity (Rattus norvegicus [14]): Non-Toxic; inhibition (Rattus norvegicus [15]): Active; Activity (Rattus norvegicus [16]): Active; inhibition [17]: 58%; Activity (Salmonella typhimurium): Non-Toxic; Activity (Homo sapiens [18]): Non-Toxic; Drug metabolism (Liver [19]): Metabolite_Detected; Activity (Bone marrow cell): Non-Toxic; Cmax [20]: 8.4 µM; Activity (Cynomolgus monkey [21]): Toxic; Activity (Rattus norvegicus [22]): Toxic; Activity (Rattus norvegicus [23]): Toxic; Activity (Rattus norvegicus [24]): Toxic; Activity (Mus musculus): Active; Cmax (Homo sapiens [25]): 0.309 µM; Activity (Rattus norvegicus [26]): Active; Activity (Cynomolgus monkey [27]): Toxic; half-life [28]: 1.8 h
